Reference: article PMC5477238 (Clinical cancer research : an official journal of the …, 2016)

Experiments:
TT cells = test: Apoptosis assay; type: cell-based, human; settings: 24-hour incubation
How it was run: (§1)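 Cells kept in F-12K or RPMI with 10% (vol/vol) FBS at 37°C in humidified 5% CO2. They were split into 10-cm dishes and, 24 hours later, exposed to a range of test compound concentrations for 24 hours. Lysates were prepared in RIPA buffer. Cleaved caspase-3 and cleaved PARP were detected by standard Western blotting.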

HUVEC cells = settings: at 1 μmol/L; cited from earlier work
LC-2/ad cells = test: Apoptosis assay; type: cell-based, human; settings: 24-hour incubation
How it was run: as §1

[1] = system: phospho-RET, phospho-PLCγ, phospho-ERK, phospho-MEK in LC-2/ad cells; test: Western blot of RET pathway phosphorylation; type: cell-based, human; settings: 50 nmol/L to 5 μmol/L, 2 hours
[2] = system: LC-2/ad cells (CCDC6-RET); test: Cell viability assay; type: cell-based; settings: Homo sapiens, 72 h, read-out: IC50 (cell viability)
TT cells (RET C634W) = test: Cell viability assay; type: cell-based; settings: Homo sapiens, 96 h, read-out: IC50 (cell viability)
[3] = system: RET-rearranged lung cancers; settings: cited from earlier work

Row | Compound | apoptosis (cleaved caspase-3 and cleaved PARP) (TT cells) | growth inhibitory activity toward HUVEC cells (HUVEC cells) | apoptosis (cleaved caspase-3 and cleaved PARP) (LC-2/ad cells) | ERK and MEK phosphorylation [1] | IC50 [2] [nM] | IC50 (TT cells (RET C634W)) [nM] | patients requiring a dose reduction due to drug-related toxicities ([3]; phase II study) | overall response rate ([3]; phase II trial) [%]
1 | COc1cc2ncnc(Oc3cccc(NC(=O)Nc4cc(C(C)(C)C(F)(F)F)on4)c3)c2cc1OC.Cl [RXDX-105, 1-(3-(6,7-dimethoxyquinazolin-4-yloxy)phenyl)-3-(5-(1,1,1-trifluoro-2-methylpropan-2-yl)isoxazol-3-yl)urea hydrochloride] | no cleavage of caspase-3 and PARP | no growth inhibitory activity | induced apoptosis | – | – | – | – | –
2 | CCc1cc2c(cc1N1CCC(N3CCOCC3)CC1)C(C)(C)c1[nH]c3cc(C#N)ccc3c1C2=O [alectinib] | no cleavage of caspase-3 and PARP was seen in the TT cells, except for the higher doses of alectinib | – | induced apoptosis | neither RXDX-105 nor alectinib treatment showed detectable change | 204 | 90 | – | –
3 | COc1cc2nccc(Oc3ccc(NC(=O)C4(C(=O)Nc5ccc(F)cc5)CC4)cc3)c2cc1OC [cabozantinib] | no cleavage of caspase-3 and PARP | – | induced apoptosis | able to decrease phospho-ERK and phospho-MEK at as low as 50 nmol/L | 98 | 77 | approximately two thirds | 28
